Assay results published in ChEMBL document CHEMBL4007450, “Development of 1,2,4-Oxadiazoles as Potent and Selective Inhibitors of the Human Deacetylase Sirtuin 2: Structure-Activity Relationship, X-ray Crystal Structure, and Anticancer Activity” (J Med Chem, 2017).
Active and inactive are the calls of the source. The calls are words filed in the database; no cut-off is given here.

Legend:
K562 = experiment: Induction of apoptosis in human K562 cells assessed as pre-G1 accumulation at 25 uM after 48 hrs by propidium iodide staining-based FACS analysis; assay type: functional
Method in brief: (§1)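 Leukemia cells (U937, NB4, HL-60, K562) were grown in RPMI-1640 with 10% FBS, 2 mM L-glutamine and antibiotics, then treated for 48 h at 5, 10, 25 and 50 μM. 2.5×10^5 cells were stained 30 min in the dark in hypotonic PI buffer (0.1% Triton X-100, 0.1% citrate, 50 µg/mL PI, RNase A). Apoptosis was scored as pre-G1 content by flow cytometry. Duplicates, mean ± SD.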

KARPAS-299 = experiment: Antiproliferative activity against human KARPAS299 cells harboring NPM1/ALK, [t(2;5)(p23;q35)] mutant assessed as cell growth inhibition after 48 hrs by WST1 assay; assay type: functional, cell-based; details: KARPAS-299, 48 h
Method in brief: (§2)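 WST-1 proliferation assay. Cells plated in triplicate at 5×10^3 cells/well and exposed to increasing compound concentrations for 48 h at 37 °C, 5% CO2. WST-1 reagent was then added for 1 h. IC50 was obtained by nonlinear regression of each cell line's dose-response curve.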

MV4-11 = experiment: Antiproliferative activity against human MV4-11 cells harboring FLT3-ITD [t(4;11)(q21;q23)], MLL/MLLT2(AF4) mutant assessed as cell growth inhibition after 48 hrs by WST1 assay; assay type: functional, cell-based; details: MV4-11, 48 h; method in brief: as §2
NB-4 [1] = experiment: Induction of apoptosis in human NB4 cells assessed as pre-G1 accumulation at 25 uM after 48 hrs by propidium iodide staining-based FACS analysis; assay type: functional; method in brief: as §1
HL-60 [2] = experiment: Antiproliferative activity against human p53 deficient HL60 cells assessed as cell growth inhibition after 48 hrs by WST1 assay; assay type: functional, cell-based; details: HL-60, 48 h; method in brief: as §2
MDA-MB-231 [3] = experiment: Induction of apoptosis in human MDA-MB-231 cells assessed as pre-G1 accumulation at 25 uM after 48 hrs by propidium iodide staining-based FACS analysis; assay type: functional
Method in brief: (§3)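 MDA-MB-231 breast cancer cells were grown in DMEM with 10% FBS, 2 mM L-glutamine and antibiotics, then exposed for 48 h at 5, 10, 25 or 50 μM. 2.5×10^5 cells were stained in hypotonic buffer with 50 µg/mL PI, 0.1% Triton X-100, 0.1% citrate and RNase A for 30 min in the dark. Pre-G1 fraction was measured by flow cytometry. Biological duplicates, mean ± SD.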

Kasumi 1 = experiment: Antiproliferative activity against human Kasumi-1 cells harboring AML1-ETO [t(8:21)] mutant assessed as cell growth inhibition after 48 hrs by WST1 assay; assay type: functional, cell-based; details: Kasumi 1, 48 h; method in brief: as §2
[4] = target: T1, NAD-dependent protein deacetylase sirtuin-2 (Homo sapiens, UniProt Q8IXJ6)
T1 sequence (Q8IXJ6 whole entry): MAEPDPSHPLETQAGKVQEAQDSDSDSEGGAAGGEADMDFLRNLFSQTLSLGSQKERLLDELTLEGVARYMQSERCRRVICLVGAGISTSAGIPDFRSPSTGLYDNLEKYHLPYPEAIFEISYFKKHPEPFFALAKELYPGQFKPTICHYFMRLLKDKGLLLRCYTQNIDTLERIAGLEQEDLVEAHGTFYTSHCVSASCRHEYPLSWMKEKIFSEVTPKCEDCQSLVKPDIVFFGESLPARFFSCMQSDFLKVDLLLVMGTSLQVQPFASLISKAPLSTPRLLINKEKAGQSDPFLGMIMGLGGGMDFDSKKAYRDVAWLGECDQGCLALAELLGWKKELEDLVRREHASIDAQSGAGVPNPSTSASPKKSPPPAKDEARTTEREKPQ

OCI-AML-3 = experiment: Antiproliferative activity against human OCI-AML3 cells harboring NPM1c+, DNMT3A R882C mutant assessed as cell growth inhibition after 48 hrs by WST1 assay; assay type: functional, cell-based; details: OCI-AML-3, 48 h; method in brief: as §2
U-937 [5] = experiment: Cell cycle arrest in human U937 cells assessed as accumulation at S phase at 25 uM after 48 hrs by propidium iodide staining-based FACS analysis; assay type: functional
OCI-AML2 = experiment: Antiproliferative activity against human OCI-AML2 cells harboring DNMT3A R635W mutant assessed as cell growth inhibition after 48 hrs by WST1 assay; assay type: functional, cell-based; details: OCI-AML2, 48 h; method in brief: as §2
NB-4 [6] = experiment: Antiproliferative activity against human NB4 cells harboring PML-RARalpha [t(15;17)(q22;q12)] mutant assessed as cell growth inhibition after 48 hrs by WST1 assay; assay type: functional, cell-based; details: NB-4, 48 h; method in brief: as §2
[7] = Antiproliferative activity against human IMS-M2 cells harboring NPM1c+ assessed as cell growth inhibition after 48 hrs by WST1 assay; assay type: functional, cell-based; details: IMS-M2, 48 h; method in brief: as §2
U-937 [8] = experiment: Antiproliferative activity against human U937 cells harboring p53+/- assessed as cell growth inhibition after 48 hrs by WST1 assay; assay type: functional, cell-based; details: U-937, 48 h; method in brief: as §2
[9] = target: T2, NAD-dependent protein deacetylase sirtuin-2 (Homo sapiens) (UniProt Q8IXJ6); details: 5 to 25 uM
T2 sequence (whole entry): T1 sequence (Q8IXJ6 whole entry)

[10] = target: T2, NAD-dependent protein deacetylase sirtuin-2 (Homo sapiens); details: 5 to 25 uM; remark: listed apart in the source
[11] = target: NAD-dependent protein deacylase sirtuin-5, mitochondrial (Homo sapiens) (UniProt Q9NXA8); experiment: Inhibition of human SIRT5 (34 to 302 residues) deacetylase activity expressed in Escherichia coli using Prx1 peptide as substrate at 100 uM after 45 mins in presence of NAD+ by pNCA/GDH-based microplate spectrophotometric analysis
Chain of NAD-dependent protein deacylase sirtuin-5, mitochondrial (Homo sapiens) (Q9NXA8 37-310 limits assumed): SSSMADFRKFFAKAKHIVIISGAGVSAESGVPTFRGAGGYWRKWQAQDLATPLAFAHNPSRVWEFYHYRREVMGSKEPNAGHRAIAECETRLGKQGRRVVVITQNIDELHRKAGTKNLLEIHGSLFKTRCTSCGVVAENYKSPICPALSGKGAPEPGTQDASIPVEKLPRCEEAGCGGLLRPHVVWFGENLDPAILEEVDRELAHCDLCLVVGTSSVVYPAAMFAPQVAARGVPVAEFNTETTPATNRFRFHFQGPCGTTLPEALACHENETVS

[12] = target: T3, NAD-dependent protein deacetylase sirtuin-1 (Homo sapiens) (UniProt Q96EB6); details: 100 uM
T3 sequence (whole entry): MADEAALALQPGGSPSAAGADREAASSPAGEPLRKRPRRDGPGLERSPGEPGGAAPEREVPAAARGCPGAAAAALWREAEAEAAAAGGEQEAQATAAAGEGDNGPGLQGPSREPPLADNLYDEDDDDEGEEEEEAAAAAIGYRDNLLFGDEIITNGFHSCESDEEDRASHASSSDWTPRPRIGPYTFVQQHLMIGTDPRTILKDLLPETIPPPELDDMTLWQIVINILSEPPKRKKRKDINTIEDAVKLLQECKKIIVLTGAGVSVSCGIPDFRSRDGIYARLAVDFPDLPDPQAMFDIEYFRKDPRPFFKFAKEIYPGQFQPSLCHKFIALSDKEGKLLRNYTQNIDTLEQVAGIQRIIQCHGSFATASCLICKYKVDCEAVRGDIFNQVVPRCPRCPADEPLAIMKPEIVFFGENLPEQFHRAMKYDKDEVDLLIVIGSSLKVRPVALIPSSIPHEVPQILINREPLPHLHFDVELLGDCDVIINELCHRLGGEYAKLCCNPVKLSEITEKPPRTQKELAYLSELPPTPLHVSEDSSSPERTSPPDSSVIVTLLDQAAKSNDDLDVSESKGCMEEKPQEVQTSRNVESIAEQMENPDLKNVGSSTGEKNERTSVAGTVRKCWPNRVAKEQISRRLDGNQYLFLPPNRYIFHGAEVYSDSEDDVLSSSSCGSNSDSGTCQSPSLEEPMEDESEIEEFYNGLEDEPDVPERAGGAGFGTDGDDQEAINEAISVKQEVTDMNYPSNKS

[13] = target: NAD-dependent protein deacylase sirtuin-5, mitochondrial (Homo sapiens) (UniProt Q9NXA8); experiment: Inhibition of human SIRT5 (34 to 302 residues) desuccinylase activity expressed in Escherichia coli using CPS1 peptide as substrate at 100 uM after 45 mins in presence of NAD+ by pNCA/GDH-based microplate spectrophotometric analysis
HL-60 [14] = experiment: Induction of apoptosis in human HL60 cells assessed as pre-G1 accumulation at 50 uM after 48 hrs by propidium iodide staining-based FACS analysis; assay type: functional; method in brief: as §1
U-937 [15] = experiment: Effect on cell cycle arrest in human U937 cells at 25 uM after 48 hrs by propidium iodide staining-based FACS analysis; assay type: functional
NB-4 [16] = experiment: Induction of apoptosis in human NB4 cells assessed as pre-G1 accumulation at 10 uM after 48 hrs by propidium iodide staining-based FACS analysis; assay type: functional, cell-based; method in brief: as §1
[17] = target: T4, NAD-dependent protein deacetylase sirtuin-3, mitochondrial (Homo sapiens) (UniProt Q9NTG7); experiment: Inhibition of human SIRT3 (114 to 380 residues) activity expressed in Escherichia coli using AceCS2 peptide as substrate up to 100 uM after 45 mins in presence of NAD+ by pNCA/GDH-based microplate spectrophotometric analysis
T4 sequence (whole entry): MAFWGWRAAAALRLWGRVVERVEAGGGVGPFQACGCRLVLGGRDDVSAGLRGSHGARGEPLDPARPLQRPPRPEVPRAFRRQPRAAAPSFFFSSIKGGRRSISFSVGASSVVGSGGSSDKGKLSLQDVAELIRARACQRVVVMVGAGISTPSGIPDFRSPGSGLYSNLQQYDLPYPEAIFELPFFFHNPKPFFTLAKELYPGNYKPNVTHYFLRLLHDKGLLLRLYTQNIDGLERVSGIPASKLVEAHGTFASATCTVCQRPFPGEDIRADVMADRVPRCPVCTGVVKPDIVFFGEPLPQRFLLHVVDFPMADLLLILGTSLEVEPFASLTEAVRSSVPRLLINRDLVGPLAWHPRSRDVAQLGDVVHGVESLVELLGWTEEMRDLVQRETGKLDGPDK
Method in brief: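 Same pNCA/GDH-coupled 340 nm NADPH read-out as the Sirt2 assay, using 20 mM Na-phosphate pH 7.8 with 3% DMSO at 20 °C for 45 min. Sirt3 (114-380) was used at 5 µM with AceCS2 peptide TRSGacKVMR as substrate. Inhibitors were tested up to 100 µM.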

[18] = target: T3, NAD-dependent protein deacetylase sirtuin-1 (Homo sapiens); experiment: Inhibition of human full length SIRT1 activity expressed in Escherichia coli using p53 peptide as substrate up to 100 uM after 45 mins in presence of NAD+ by pNCA/GDH-based microplate spectrophotometric analysis
Method in brief: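 Full-length Sirt1 at 2 µM with p53 peptide RHKacKLMFK as substrate. Activity was measured in the same coupled pNCA/GDH mix as for Sirt2 (α-ketoglutarate, NADPH, Na-phosphate pH 7.8, 3% DMSO), following NADPH oxidation at 340 nm at 20 °C for 45 min. Compounds were tested up to 100 µM.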

U-937 [19] = experiment: Induction of apoptosis in human U937 cells assessed as pre-G1 accumulation at 50 uM after 48 hrs by propidium iodide staining-based FACS analysis; assay type: functional; method in brief: as §1
[20] = target: NAD-dependent protein deacylase sirtuin-5, mitochondrial (Homo sapiens) (UniProt Q9NXA8); experiment: Inhibition of human SIRT5 (34 to 302 residues) desuccinylase activity expressed in Escherichia coli using peptide as substrate up to 100 uM after 45 mins in presence of NAD+ by pNCA/GDH-based microplate spectrophotometric analysis
[21] = target: NAD-dependent protein deacylase sirtuin-5, mitochondrial (Homo sapiens) (UniProt Q9NXA8); experiment: Inhibition of human SIRT5 (34 to 302 residues) deacetylase activity expressed in Escherichia coli using Prx1 peptide as substrate up to 100 uM after 45 mins in presence of NAD+ by pNCA/GDH-based microplate spectrophotometric analysis
NB-4 [22] = experiment: Induction of apoptosis in human NB4 cells assessed as pre-G1 accumulation at 50 uM after 48 hrs by propidium iodide staining-based FACS analysis; assay type: functional; method in brief: as §1
U-937 [23] = experiment: Induction of apoptosis in human U937 cells assessed as pre-G1 accumulation at 25 uM after 48 hrs by propidium iodide staining-based FACS analysis; assay type: functional; method in brief: as §1
MDA-MB-231 [24] = experiment: Induction of apoptosis in human MDA-MB-231 cells assessed as pre-G1 accumulation at 50 uM after 48 hrs by propidium iodide staining-based FACS analysis; assay type: functional; method in brief: as §3

Row | SMILES | IC50 (KARPAS-299) [µM] | IC50 (MV4-11) [µM] | IC50 (HL-60 [2]) [µM] | IC50 (Kasumi 1) [µM] | IC50 [4] [µM] | IC50 (OCI-AML-3) [µM] | IC50 (OCI-AML2) [µM] | IC50 (NB-4 [6]) [µM] | IC50 [7] [µM] | IC50 (U-937 [8]) [µM] | further results
1 | COc1ccc(-c2noc(CCCBr)n2)cc1 | 36 | 16 | 30 | 10.3 | 10.4 | 62 | 37 | 12 | 18.4 | 25 | Activity (K562): >80%; Activity (NB-4 [1]): >80%; Activity (MDA-MB-231 [3]): >80%; Activity (U-937 [5]): Active
2 | N#C/C(=C\c1ccc(-c2cc(Cl)ccc2Cl)o1)C(=O)Nc1cccc2ncccc12 | – | – | – | – | – | – | – | – | – | – | inhibition [9]: inactive; inhibition [10]: inactive; inhibition [11]: Active; inhibition [12]: Active; inhibition [13]: Active; Activity (HL-60 [14]): 6%
3 | BrCCCc1nc(-c2ccc(Br)cc2)no1 | 25 | 38 | 100 | 56 | – | 66 | 85 | 49 | 100 | > 100 | Activity (U-937 [15]): inactive; Activity (NB-4 [16]): Active; inhibition [17]: inactive; inhibition [18]: inactive; Activity (U-937 [19]): >80%; inhibition [20]: inactive; inhibition [21]: inactive
4 | Fc1ccc(-c2noc(CCCBr)n2)cc1 | – | – | – | – | 19.8 | – | – | – | – | – | Activity (NB-4 [22]): 30 - 40%; Activity (U-937 [23]): 11.1 - 37.1%; Activity (MDA-MB-231 [24]): 30 - 40%
